Variants at the floor of the assay were thinned out.
B1: tRNA (parent)
chain: GUUCCGUUGGCGUAAUGGUAACGCGUCUCCCUCCUAAGGAGAAGACUGCGGGUUCGAGUCCCGUACGGAACG

Variants of: B1
Assay: yeast fitness relative to wild type (ratio to wild type); higher = fitter; tRNA-Arg(CCU), competitive growth, 37 C, YPD
Outline: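 A pool of Saccharomyces cerevisiae strains, each with a tRNA-Arg(CCU) gene variant at the native genomic locus, was competed in YPD at 37°C for 24 hours across six parallel replicates. The variants had been chemically synthesised at a 3% per-site mutation rate over 69 sites, and gene amplicons before and after competition were read by 100-nucleotide paired-end sequencing. Darwinian fitness relative to wild type rested on changes in genotype frequencies. Genotypes required ≥ 100 starting reads, and estimates < 0.5 were set to 0.5.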

| Variant | yeast fitness |
| --- | --- |
| U2C A15G | 0.91 |
| U2C A15G A69C | 0.691 |
| U2C A15G G44A G50C A70G | ≤ 0.5 |
| U2C A15G U19A A20U A37U A45G U47G C61G | 0.676 |
| U2C A15U A20U | ≤ 0.5 |
| U2C A15U A20U C27U C61G | ≤ 0.5 |
| U2C A15U A37G | ≤ 0.5 |
| U2C A15U C34A G39C A40C G56C C61G C62G G68C | ≤ 0.5 |
| U2C A15U C46A | ≤ 0.5 |
| U2C A15U U16C G23C | ≤ 0.5 |
| U2C A20C | 0.98 |
| U2C A20C A65U | 0.641 |
| U2C A20C C29G A36C G52C A57U | ≤ 0.5 |
| U2C A20G | 0.98 |
| U2C A20G C22U C24A A69G | ≤ 0.5 |
| U2C A20G C27G A37C G38C A43G A69U | ≤ 0.5 |
| U2C A20G C27G A37C G38C A43G C55A | ≤ 0.5 |
| U2C A20G C30U | 0.576 |
| U2C A20G C62U | 0.599 |
| U2C A20U A40U C62A C66A | ≤ 0.5 |
| U2C A20U A45G | ≤ 0.5 |
| U2C A20U A69C | 0.636 |
| U2C A20U C34G A42G A43U A65G | ≤ 0.5 |
| U2C A20U C61A G67A | ≤ 0.5 |

| Variant | yeast fitness |
| --- | --- |
| U2C A20U G25A C27G G67A | ≤ 0.5 |
| U2C A21C A42U U54A | ≤ 0.5 |
| U2C A21C C30A C62U A70U | ≤ 0.5 |
| U2C A21G A36G G38C | ≤ 0.5 |
| U2C A21G A65U | 0.665 |
| U2C A21G C33G A69C | 0.57 |
| U2C A21G C33G U35C U59A A69U | ≤ 0.5 |
| U2C A21G G68A | 0.864 |
| U2C A21U A40C G56C | 0.66 |
| U2C A21U U32A A40C G56C | ≤ 0.5 |
| U2C A21U U35A G41C U47A G67C | ≤ 0.5 |
| U2C A36C | 0.543 |
| U2C A36C G38C C55U C62A | ≤ 0.5 |
| U2C A36C G39A A57U | 0.539 |
| U2C A36G | 0.907 |
| U2C A36G C61G U64C | ≤ 0.5 |
| U2C A36U | 0.682 |
| U2C A36U C46G A69U | 0.517 |
| U2C A37C | 0.81 |
| U2C A37G | 0.67 |
| U2C A37G A40G A45U | ≤ 0.5 |
| U2C A37G C55G U64A | ≤ 0.5 |
| U2C A37G G38C C49U G52C A57C A65C | ≤ 0.5 |
| U2C A37G G68C | ≤ 0.5 |

| Variant | yeast fitness |
| --- | --- |
| U2C A37U | 0.826 |
| U2C A37U A43U | 0.568 |
| U2C A37U G48A C61U | ≤ 0.5 |
| U2C A37U G52A | ≤ 0.5 |
| U2C A37U U53A G63A | ≤ 0.5 |
| U2C A40C | 0.851 |
| U2C A40C A57C C66U | ≤ 0.5 |
| U2C A40C C66U | 0.524 |
| U2C A40C G48A | 0.751 |
| U2C A40G A43U A45C | ≤ 0.5 |
| U2C A40G A43U A45C A57G A65C | 0.52 |
| U2C A40G A45C | ≤ 0.5 |
| U2C A40G C61A | ≤ 0.5 |
| U2C A40G G68C | 0.571 |
| U2C A40G U59C | 0.587 |
| U2C A40U G58C | 0.705 |
| U2C A40U U54A | ≤ 0.5 |
| U2C A42C C66U | 0.574 |
| U2C A42C U54A G67C A69U | ≤ 0.5 |
| U2C A42G A45C C61G | ≤ 0.5 |
| U2C A42G C55U | ≤ 0.5 |
| U2C A42G C61G | ≤ 0.5 |
| U2C A42G G63A | 0.543 |
| U2C A43C A45C G51C | ≤ 0.5 |

| Variant | yeast fitness |
| --- | --- |
| U2C A43G C49A A57U | ≤ 0.5 |
| U2C A43U | 0.989 |
| U2C A43U G48A C61G A70C | ≤ 0.5 |
| U2C A43U G50A U54G C62U | ≤ 0.5 |
| U2C A43U G50A U54G G68C | ≤ 0.5 |
| U2C A43U U47C | 0.749 |
| U2C A45C | 1.01 |
| U2C A45C C46U G68C | ≤ 0.5 |
| U2C A45C C49U | 0.698 |
| U2C A45G | 0.883 |
| U2C A45G C49G | ≤ 0.5 |
| U2C A45G G56C | 0.575 |
| U2C A45G G68A | ≤ 0.5 |
| U2C A45U C46G G58C U59C A65G C66G | 0.628 |
| U2C A57C | 0.679 |
| U2C A57C A69U | 0.578 |
| U2C A57U | 0.685 |
| U2C A65U | 1.05 |
| U2C A65U G67A | 0.698 |
| U2C A69C | 0.872 |
| U2C A69U | 0.96 |
| U2C A70U | 1.06 |
| U2C C4A | 0.877 |
| U2C C4A C11U C60A C62U | ≤ 0.5 |

| Variant | yeast fitness |
| --- | --- |
| U2C C4A C27G C34G G51A | 0.514 |
| U2C C4A C29G | 0.704 |
| U2C C4A C60A C62U | ≤ 0.5 |
| U2C C4A G23A C61A | ≤ 0.5 |
| U2C C4A U13C C29U U47A G52A C62U | ≤ 0.5 |
| U2C C4G | 0.965 |
| U2C C4G C22U C30A | ≤ 0.5 |
| U2C C4G C27G U32A U35C C49A U59C | ≤ 0.5 |
| U2C C4G G6C G18A C24U C27A U35C G41A U47C | ≤ 0.5 |
| U2C C4G G9A C24U A45C | ≤ 0.5 |
| U2C C4U A42G | 0.512 |
| U2C C4U C27U A45C G48A G56C | ≤ 0.5 |
| U2C C4U C31A C33U G56C | ≤ 0.5 |
| U2C C4U C34A A65C C66G | 0.583 |
| U2C C4U C34U | 0.719 |
| U2C C4U C34U C55U G68C | ≤ 0.5 |
| U2C C4U G48A | 0.538 |
| U2C C5A A65U | 0.668 |
| U2C C5A C24A U47A C66G | ≤ 0.5 |
| U2C C5A C24A U64G | ≤ 0.5 |
| U2C C5A C30G | ≤ 0.5 |
| U2C C5A C46U | 0.591 |
| U2C C5A G10C G12A G23A | ≤ 0.5 |
| U2C C5G A37G G48A | ≤ 0.5 |

| Variant | yeast fitness |
| --- | --- |
| U2C C5G A45C A69U | 0.549 |
| U2C C5G C27U A45G U53C | ≤ 0.5 |
| U2C C5G C30G G44A | ≤ 0.5 |
| U2C C5G C46U A70G | 0.994 |
| U2C C5G C46U G58A | 0.611 |
| U2C C5G C46U U54G A65C | ≤ 0.5 |
| U2C C5G C62U | 0.717 |
| U2C C5G G9A A15U | 0.539 |
| U2C C5G G9A A15U A69U | ≤ 0.5 |
| U2C C5G G44A C46A G52A C66U | ≤ 0.5 |
| U2C C5G U59A | 0.613 |
| U2C C5U A15U | 0.568 |
| U2C C5U C11G U19A C30U G58A | ≤ 0.5 |
| U2C C5U C27G U28A A43U | ≤ 0.5 |
| U2C C11A A14C C22U A45U | ≤ 0.5 |
| U2C C11A A40C | 0.553 |
| U2C C11A C31U C33U A42C | 0.527 |
| U2C C11A U32C | ≤ 0.5 |
| U2C C11G A14C C61U U64A | 0.623 |
| U2C C11G C24A | 0.665 |
| U2C C11G C24A C55A | 0.786 |
| U2C C11G C27U C46G | 0.606 |
| U2C C11G C46A A57U | ≤ 0.5 |
| U2C C11G C46A A70C | ≤ 0.5 |

| Variant | yeast fitness |
| --- | --- |
| U2C C11G U19G | ≤ 0.5 |
| U2C C11U | 1.03 |
| U2C C11U A21C U26C A57U | ≤ 0.5 |
| U2C C11U A21C U26C C34A A45U C46A G50A U54C C55G | ≤ 0.5 |
| U2C C11U A37U U53A | ≤ 0.5 |
| U2C C11U A65C | 0.583 |
| U2C C11U C22U A57U | ≤ 0.5 |
| U2C C11U G12A A15G U54C C66U G68C A69U | ≤ 0.5 |
| U2C C22A | 0.927 |
| U2C C22A C29A C55U C61A | ≤ 0.5 |
| U2C C22A C29A G51C | 0.596 |
| U2C C22G A36G | 0.651 |
| U2C C22G A37C A45U G67A | ≤ 0.5 |
| U2C C22G C31U C60U C61U | 0.527 |
| U2C C22G U53C | 0.504 |
| U2C C22U A40U | 0.574 |
| U2C C22U G48A G63C | 0.701 |
| U2C C24A U26A U47C | ≤ 0.5 |
| U2C C24G | 0.946 |
| U2C C24G A36G A42U A45U | ≤ 0.5 |
| U2C C24G A37G G58A G67A | ≤ 0.5 |
| U2C C24G A42U | ≤ 0.5 |
| U2C C24G C30U C62U | ≤ 0.5 |

— the RNAGym collection of RNA variant scans (doi:10.1126/science.aae0568)
